Results reported in publication PMC3206492 (Journal of the American Chemical Society, 2011).

System: PBP1b
Test: In vitro PBP1b transglycosylase assay
Assay type: biochemical, Escherichia coli
Conditions: peptide up to 200 μM
In short: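 E. coli PBP1b glycan polymerization with heptaprenyl lipid II substrate at 4 μM, run with and without test peptide. Peptidoglycan formation was monitored, and IC50 is the peptide concentration giving half-maximal inhibition of PBP1b activity.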

Substance | inhibition of lipid II polymerization at concentrations up to 200 μM
epilancin 15X | did not demonstrate any inhibitory activity
lactocin S | did not demonstrate any inhibitory activity
sublancin | did not inhibit
